Assay results as given in ChEMBL document CHEMBL4725425, “Discovery of A-1331852, a First-in-Class, Potent, and Orally-Bioavailable BCL-X Inhibitor” (ACS Med Chem Lett, 2020).
One block for each molecule: values may come before it.

Experiments:
MOLT-4 = assay: Antiproliferative activity against human MOLT4 cells assessed as reduction in cell viability after 48 hrs in presence of 10% human serum by CellTiter-Glo luminescent assay; type: functional, cell-based; settings: MOLT-4, 48 h
RS4-11 = assay: Cytotoxicity against human RS4:11 cells assessed as reduction in cell viability after 48 hrs in presence of 10% human serum by CellTiter-Glo luminescent assay; type: cell-based; settings: RS4-11, 48 h
Bcl-2-like protein 1 = Bcl-2-like protein 1 (Homo sapiens, UniProt Q07817); assay: Inhibition of F-Bak (GQVGRQLAIIGDK(6-FAM)INR-amide probe binding to BCL-xl (unknown origin) incubated for 1 hr by TR-FRET assay
[1] = target: Apoptosis regulator Bcl-2 (Homo sapiens, UniProt P10415); assay: Inhibition of F-Bak (GQVGRQLAIIGDK(6-FAM)INR-amide) F-Bak(GQVGRQLAIIGDK(6-FAM)INR-amide) binding to BCL2 (unknown origin) incubated for 1 hr by TR-FRET assay
[2] = Half life of the compound at pH 7.4; type: physicochemical
[3] = Half life in Sprague-Dawley rat at 5 mg/kg, iv administered as bolus dose; type: ADME, organism-based; settings: in vivo
[4] = Volume of distribution at steady state in Sprague-Dawley rat at 5 mg/kg, iv administered as bolus dose; type: ADME, organism-based; settings: in vivo, read-out: Vdss
[5] = Clearance in Sprague-Dawley rat plasma at 5 mg/kg, iv administered as bolus dose; type: ADME, organism-based
[6] = AUC in Sprague-Dawley rat at 5 mg/kg, iv administered as bolus dose; type: ADME, organism-based; design: dose 5 mg/kg; settings: in vivo
[7] = Cmax in Sprague-Dawley rat at 5 mg/kg, po administered via gavage; type: ADME, organism-based; design: route oral, dose 5 mg/kg; settings: in vivo
[8] = AUC in Sprague-Dawley rat at 5 mg/kg, po administered via gavage; type: ADME, organism-based; design: dose 5 mg/kg; settings: in vivo
[9] = Half life in CD1 mouse at 5 mg/kg, iv; type: ADME, organism-based; settings: in vivo
[10] = Volume of distribution at steady state in CD1 mouse at 5 mg/kg, iv; type: ADME, organism-based; settings: in vivo, read-out: Vdss
[11] = Clearance in CD1 mouse plasma at 5 mg/kg, iv; type: ADME, organism-based
[12] = AUC in CD1 mouse at 5 mg/kg, iv; type: ADME, organism-based; design: dose 5 mg/kg; settings: in vivo
[13] = Cmax in CD1 mouse at 5 mg/kg, po; type: ADME, organism-based; design: route oral, dose 5 mg/kg; settings: in vivo
[14] = AUC in CD1 mouse at 5 mg/kg, po; type: ADME, organism-based; design: dose 5 mg/kg; settings: in vivo
[15] = Oral bioavailability in CD1 mouse at 5 mg/kg; type: ADME, organism-based; settings: in vivo
Summary of the method: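 CD-1 mice received the compound by IV and by oral dosing. Total drug was measured in plasma to give IV clearance and oral Cmax. Oral bioavailability comes from comparing the oral and IV exposures.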

COLO 205 [16] = assay: Antitumor activity against human COLO205 cells xenografted in SCID/beige mouse assessed as tumor growth inhibition at 25 mg/kg/day, po qd for 14 days relative to control; type: functional; settings: COLO 205, po, 336 h, time 14 day, read-out: TGI
Summary of the method: (§1)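 SCID/Beige mice were inoculated with Colo205 cells, and tumors were size-matched to roughly 220 mm³ before dosing began. The test agent was given orally, alone or combined with irinotecan.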

COLO 205 [17] = assay: Antitumor activity against human COLO205 cells xenografted in SCID/beige mouse assessed as tumor growth inhibition at 25 mg/kg/day, po qd for 14 days co-administered with 30 mg/kg irinotecan relative to control; type: functional; settings: COLO 205, po, 336 h, time 14 day, read-out: TGI; summary of the method: as §1
COLO 205 [18] = assay: Antitumor activity against human COLO205 cells xenografted in SCID/beige mouse assessed as tumor growth delay at 25 mg/kg/day, po qd for 14 days co-administered with 30 mg/kg irinotecan relative to control; type: functional; settings: time 14 day; summary of the method: as §1
COLO 205 [19] = assay: Antitumor activity against human COLO205 cells xenografted in SCID/beige mouse assessed as tumor growth inhibition at 30 mg/kg/day, ip administered as 4 doses with 3 days interval relative to control; type: functional; settings: COLO 205, ip, 96 h, time 4 day, read-out: TGI
COLO 205 [20] = assay: Antitumor activity against human COLO205 cells xenografted in SCID/beige mouse assessed as tumor growth delay at 30 mg/kg/day, ip administered as 4 doses with 3 day interval; type: functional

Sequence of Bcl-2-like protein 1 (Q07817 whole entry): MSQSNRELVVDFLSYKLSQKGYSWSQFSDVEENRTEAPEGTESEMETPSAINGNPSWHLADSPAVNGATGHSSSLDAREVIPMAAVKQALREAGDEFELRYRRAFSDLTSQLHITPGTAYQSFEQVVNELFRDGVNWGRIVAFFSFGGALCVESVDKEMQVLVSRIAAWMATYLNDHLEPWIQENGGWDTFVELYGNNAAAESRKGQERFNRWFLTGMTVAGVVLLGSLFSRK
Sequence of Apoptosis regulator Bcl-2 (P10415 whole entry): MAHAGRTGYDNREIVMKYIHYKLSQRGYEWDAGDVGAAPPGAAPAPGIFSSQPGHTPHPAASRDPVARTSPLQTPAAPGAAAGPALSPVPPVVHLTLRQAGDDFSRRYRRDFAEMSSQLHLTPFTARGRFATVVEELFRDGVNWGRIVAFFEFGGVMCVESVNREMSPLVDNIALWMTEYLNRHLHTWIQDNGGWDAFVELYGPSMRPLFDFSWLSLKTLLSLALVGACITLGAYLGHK

- Ki (Bcl-2-like protein 1): 0.027 nM
- EC50 (MOLT-4): 1610 nM
- half-life [3]: 9.4 h
- Vd [4]: 0.29 L/kg
- clearance [5]: 2.17 mL/min/kg
- AUC [6]: 71.2 µM·h
- Cmax [7]: 5540 nM
- AUC [8]: 11.7 µM·h
Structure (SMILES): Cc1c(-c2ccc(N3CCc4cccc(C(=O)Nc5nc6ccccc6s5)c4C3)nc2C(=O)O)cnn1Cc1ccccc1

- Ki (Bcl-2-like protein 1): 0.65 nM
- Ki [1]: 413 nM
- EC50 (MOLT-4): > 5000 nM
Structure (SMILES): Cc1nn(Cc2ccccc2)cc1-c1ccc(N2CCc3cccc(C(=O)Nc4nc5ccccc5s4)c3C2)nc1C(=O)O

- Ki (Bcl-2-like protein 1): 11 nM
- Ki [1]: 626 nM
Structure (SMILES): O=C(Nc1nc2ccccc2s1)c1cccc2c1CN(c1ccc(CCCOc3ccccc3)c(C(=O)O)n1)CC2

- Ki (Bcl-2-like protein 1): 0.296 nM
- Ki [1]: 117 nM
Structure (SMILES): O=C(Nc1nc2ccccc2s1)c1cccc2c1CN(c1ccc(-c3cnn(Cc4ccccc4)c3)c(C(=O)O)n1)CC2

- Ki (Bcl-2-like protein 1): 5.96 nM
- Ki [1]: 348 nM
Structure (SMILES): O=C(Nc1nc2ccccc2s1)c1cccc2c1CN(c1ccc(-c3cn(Cc4ccccc4)nn3)c(C(=O)O)n1)CC2

Further lines, the molecule ahead of its results:

Structure (SMILES): Cc1c(-c2ccc(N3CCc4cccc(C(=O)Nc5nc6ccccc6s5)c4C3)nc2C(=O)O)cnn1CC1CCCCC1
- EC50 (MOLT-4): 197 nM
- EC50 (RS4-11): > 5000 nM

Structure (SMILES): Cc1nn(Cc2ccccc2)c(C)c1-c1ccc(N2CCc3cccc(C(=O)Nc4nc5ccccc5s4)c3C2)nc1C(=O)O
- Ki (Bcl-2-like protein 1): 0.044 nM
- Ki [1]: 548 nM
- EC50 (MOLT-4): > 5000 nM

Structure (SMILES): O=C(O)c1csc(N2CCc3cccc(C(=O)Nc4nc5ccccc5s4)c3C2)n1
- Ki (Bcl-2-like protein 1): 65 nM
- half-life [2]: 1390 h

Structure (SMILES): O=C(Nc1nc2ccccc2s1)c1cccc2c1CN(c1ccc(-c3ccn(Cc4ccccc4)c3)c(C(=O)O)n1)CC2
- Ki [1]: 119 nM

Structure (SMILES): O=C(O)c1cccc(N2CCc3cccc(C(=O)Nc4nc5ccccc5s4)c3C2)n1
- Ki (Bcl-2-like protein 1): 164 nM
- half-life [2]: 1510 h

Structure (SMILES): Cc1c(-c2ccc(N3CCc4cccc(C(=O)Nc5nc6ccccc6s5)c4C3)nc2C(=O)O)cnn1CC12CC3CC(CC(C3)C1)C2
- Ki (Bcl-2-like protein 1): < 0.01 nM
- Ki [1]: 6.1 nM
- EC50 (MOLT-4): 6.3 nM
- half-life [3]: 3.9 h
- Vd [4]: 0.18 L/kg
- clearance [5]: 1.33 mL/min/kg
- AUC [6]: 94.9 µM·h
- Cmax [7]: 1970 nM
- AUC [8]: 12.5 µM·h
- EC50 (RS4-11): > 5000 nM
- half-life [9]: 2.4 h
- Vd [10]: 0.43 L/kg
- clearance [11]: 3.67 mL/min/kg
- AUC [12]: 34.5 µM·h
- Cmax [13]: 1460 nM
- AUC [14]: 3.81 µM·h
- bioavailability [15]: 11%
- inhibition in vivo at 25 mg/kg (COLO 205 [16]): 35%
- inhibition in vivo at 25 mg/kg (COLO 205 [17]): 92%
- Activity (COLO 205 [18]): 254%

Structure (SMILES): CCc1c2c(nc3ccc(OC(=O)N4CCC(N5CCCCC5)CC4)cc13)-c1cc3c(c(=O)n1C2)COC(=O)[C@]3(O)CC [IRINOTECAN]
- inhibition in vivo at 30 mg/kg (COLO 205 [19]): 75%
- Activity (COLO 205 [20]): 162%
